Tests used:
[1] = Drug metabolism in Lewis rat blood assessed as parent compound concentration at 0.5 mg/kg, po measured at 4 hrs by LC-MS/MS analysis; format: ADME, organism-based; settings: in vivo, 0.5 mg/kg, 4 h, BLD = below limit of detection
Method in brief: (§1)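 Lewis rats (n = 2−4) dosed orally at 0.5, 1, 2 or 5 mg/kg; blood parent and phosphate metabolite concentrations and lymphocyte counts taken 4 and 24 h post-dose; phosphate-to-parent ratio from 24 h levels; significance versus vehicle by ANOVA with Dunnett's test.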

[2] = Cardiotoxicity in human iPSC derived cardiomyocytes assessed as change in heart rate at 10 nM measured over 2 hrs by multi-electrode array relative to control; format: toxicity, cell-based; settings: stem cell-derived cardiomyocyte, 0.01 µM
Method in brief: (§2)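 Phosphate metabolite of each compound prepared and tested on cultured human induced pluripotent stem cell-derived cardiomyocytes at 1 and 10 nM; beat rate change averaged over three or more replicates per concentration unless noted (some n = 2).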

[3] = Reduction in circulating lymphocytes count in Lewis rat at 0.5 mg/kg, po measured at 24 hrs by hematology analyzer based analysis; format: ADME, organism-based; design: scale not given: the % may be the effect or the level left; settings: in vivo; method in brief: as §1
[4] = Reduction in circulating lymphocytes count in Lewis rat at 0.5 mg/kg, po measured at 4 hrs by hematology analyzer based analysis; format: ADME, organism-based; design: scale not given: the % may be the effect or the level left; settings: in vivo; method in brief: as §1
[5] = Cardiotoxicity in human iPSC derived cardiomyocytes assessed as change in heart rate at 1 nM measured over 2 hrs by multi-electrode array relative to control; format: toxicity, cell-based; settings: stem cell-derived cardiomyocyte, 0.001 µM; method in brief: as §2
[6] = Drug metabolism in Lewis rat blood assessed as parent compound concentration at 0.5 mg/kg, po measured at 24 hrs by LC-MS/MS analysis; format: ADME, organism-based; method in brief: as §1
[7] = Half life in Lewis rat at 1 mg/kg, po measured at 4 to 72 hrs; format: ADME, organism-based; settings: in vivo, time 4-72 hrs
Method in brief: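 Half-life estimated from oral-dosing blood PK profiles in Lewis rats sampled at four time points: 4, 24, 48 and 72 h.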

[8] = Reduction in circulating lymphocytes count in Lewis rat at 1 mg/kg, po measured at 24 hrs by hematology analyzer based analysis; format: organism-based; design: scale not given: the % may be the effect or the level left; settings: in vivo; method in brief: as §1
[9] = Pulmonary toxicity in Lewis rat assessed as fold elevation of BAL protein content at 1 mg/kg, po by chemistry analyzer based analysis relative to control; format: organism-based; settings: in vivo
Method in brief: (§3)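 Lewis rats dosed orally; bronchoalveolar lavage protein measured at study end, expressed as fold over vehicle control.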

[10] = Drug concentration in Lewis rat blood assessed as concentration of parent compound at 1 mg/kg, po measured at 4 hrs by LC-MS/MS analysis; format: ADME, organism-based; settings: for concentration at 4 h: Lewis, blood, read-out: Ct; method in brief: as §1
Rattus norvegicus [11] = assay: Reduction in circulating lymphocytes count in Lewis rat at 1 mg/kg, po measured at 4 hrs by hematology analyzer based analysis; format: functional; design: scale not given: the % may be the effect or the level left; method in brief: as §1
[12] = Drug metabolism in Lewis rat blood assessed as concentration of parent compound at 1 mg/kg, po measured at 24 hrs by LC-MS/MS analysis; format: ADME, organism-based; settings: Lewis, blood, read-out: Ct; method in brief: as §1
[13] = Drug metabolism in Lewis rat blood assessed as phosphate ester metabolite to parent ratio at 1 mg/kg, po measured at 24 hrs by LC-MS/MS analysis; settings: in vivo
[14] = Drug concentration in Lewis rat blood assessed as concentration of parent compound at 5 mg/kg, po measured at 4 hrs by LC-MS/MS analysis; format: ADME, organism-based; settings: read-out: Ct; method in brief: as §1
Rattus norvegicus [15] = assay: Reduction in circulating lymphocytes count in Lewis rat at 5 mg/kg, po measured at 4 hrs by hematology analyzer based analysis; format: functional; design: scale not given: the % may be the effect or the level left
Method in brief: (§4)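 Lewis rats (n = 2−4) dosed orally; whole-blood lymphocyte counts taken 4 h and 24 h after dosing and reduction expressed versus vehicle-treated rats. Significance by ANOVA with Dunnett's test (p < 0.05 vs vehicle). Blood levels of parent and phosphate metabolite measured at the same time points in this PK/PD screen.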

[16] = Reduction in circulating lymphocytes count in Lewis rat at 5 mg/kg, po measured at 24 hrs by hematology analyzer based analysis; format: ADME, organism-based; design: scale not given: the % may be the effect or the level left; settings: in vivo; method in brief: as §4
[17] = Drug concentration in Lewis rat blood assessed as concentration of parent compound at 5 mg/kg, po measured at 24 hrs by LC-MS/MS analysis; format: ADME, organism-based; method in brief: as §1
[18] = Pulmonary toxicity in Lewis rat assessed as fold elevation of BAL protein content at 5 mg/kg, po by chemistry analyzer based analysis relative to control; format: organism-based; settings: in vivo; method in brief: as §3
Rattus norvegicus [19] = assay: Reduction in circulating lymphocytes count in Lewis rat at 2 mg/kg, po measured at 4 hrs by hematology analyzer based analysis; format: functional; design: scale not given: the % may be the effect or the level left; method in brief: as §4
[20] = Pulmonary toxicity in Lewis rat assessed as fold elevation of BAL protein content at 2 mg/kg, po by chemistry analyzer based analysis relative to control; format: organism-based; settings: in vivo; method in brief: as §3
[21] = Drug concentration in Lewis rat blood assessed as concentration of parent compound at 2 mg/kg, po measured at 24 hrs by LC-MS/MS analysis; format: ADME, organism-based; settings: in vivo, read-out: Ct; method in brief: as §1
[22] = Drug concentration in Lewis rat blood assessed as concentration of parent compound at 2 mg/kg, po measured at 4 hrs by LC-MS/MS analysis; format: ADME, organism-based; settings: Lewis, blood, read-out: Ct; method in brief: as §1
[23] = Reduction in circulating lymphocytes count in Lewis rat at 2 mg/kg, po measured at 24 hrs by hematology analyzer based analysis; format: Functional, organism-based; design: scale not given: the % may be the effect or the level left; settings: in vivo; method in brief: as §4
[24] = Ratio of drug metabolism in Lewis rat blood assessed as phosphate ester metabolite to parent drug at 2 mg/kg, po measured at 24 hrs by LC-MS/MS analysis; format: ADME, organism-based; settings: in vivo; method in brief: as §1

Row | SMILES | Activity [2] [%] | Activity [5] [%] | half-life [7] [min] | Activity [8] [%] | Activity (Rattus norvegicus [11]) [%] | concentration at 24 h [12] [nM] | Ratio [13] | concentration at 4 h [10] [nM] | also measured
1 | CCCCCSC[C@H]1CCc2cc([C@H]3CC[C@](N)(CO)C3)ccc2C1 | -41 | -29 | – | – | – | – | – | – | Ct [1]: Bld; Activity [3]: 56%; Activity [4]: 0%; Ct ([6]; in vivo, 0.5 mg/kg, 24 h, BLD = below limit of detection): Bld
2 | CCCCSC[C@@H]1CCc2cc([C@H]3CC[C@](N)(CO)C3)ccc2C1 | -46 | -28 | 1620 | 63 | 6 | 73 | 0.36 | – | fold change (FC) [9]: 1.1; Ct ([10]; in vivo, 1 mg/kg, 4 h, BLD = below limit of detection): Bld
3 | CCCOCCOC[C@@H]1CCc2cc([C@H]3CC[C@](N)(CO)C3)ccc2C1 | – | – | – | – | – | – | – | – | concentration at 4 h [14]: 360 nM; Activity (Rattus norvegicus [15]): 72%; Activity [16]: 70%; concentration at 24 h ([17]; Lewis, blood, read-out: Ct): 28 nM; fold change (FC) [18]: 1.4
4 | C=CCCCC[C@@H]1CCc2cc([C@H]3CC[C@](N)(CO)C3)ccc2C1 | – | – | 2820 | 75 | 9 | 40 | 19 | 30 | –
5 | CCCSCC[C@@H]1CCc2cc([C@H]3CC[C@](N)(CO)C3)ccc2C1 | -42 | -43 | – | – | – | – | – | – | Activity (Rattus norvegicus [19]): 63%; fold change (FC) [20]: 1.1; concentration [21]: 72 nM; concentration at 4 h [22]: 193 nM; Activity [23]: 73%; Ratio [24]: 0.17
6 | CC/C=C\CC[C@@H]1CCc2cc([C@H]3CC[C@](N)(CO)C3)ccc2C1 | -38 | -21 | 300 | 69 | 31 | 180 | 1.3 | 165 | –
7 | CCCCS(=O)(=O)C[C@@H]1CCc2cc([C@H]3CC[C@](N)(CO)C3)ccc2C1 | – | – | – | – | – | – | – | – | concentration at 4 h [14]: 44 nM; Activity (Rattus norvegicus [15]): 13%; Activity [16]: 16%; Ct ([17]; in vivo, 5 mg/kg, 24 h, BLD = below limit of detection): Bld; fold change (FC) [18]: 0.8
8 | CC/C=C/CC[C@@H]1CCc2cc([C@H]3CC[C@](N)(CO)C3)ccc2C1 | -33 | -11 | 240 | 74 | 27 | 140 | 5.8 | 66 | fold change (FC) [9]: 1.1
9 | CCCC/C=C/[C@@H]1CCc2cc([C@H]3CC[C@](N)(CO)C3)ccc2C1 | – | – | > 4500 | 72 | 0 | 77 | 2.6 | 57 | –
10 | CCCCCSC[C@@H]1CCc2cc([C@H]3CC[C@](N)(CO)C3)ccc2C1 | – | – | – | – | – | – | – | – | Ct [1]: Bld; Activity [3]: 63%; Activity [4]: 0%; concentration at 24 h ([6]; Lewis, blood, read-out: Ct): < 31 nM

Reference: ChEMBL document CHEMBL4732158, “Bicyclic Ligand-Biased Agonists of S1P: Exploring Side Chain Modifications to Modulate the PK, PD, and Safety Profiles” (J Med Chem, 2021)
